The source made the active and inactive calls. The calls are words filed in the database; no cut-off is given here.
Assays:
Format in all cases: functional, organism-based
Conditions in all cases: Mycobacterium bovis BCG str. Pasteur 1173P2
[1] = test system: Mycobacterium tuberculosis variant bovis; assay: Inhibition of mycolic acid synthesis in Mycobacterium bovis BCG Pasteur 1173P2 sonicates assessed as inhibition of alphamycolates production by autoradiography
In short: (§1)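 BCG sonicate (3 mg protein) with 1 μCi [1,2-14C]acetate, ISO 0, 2 or 5 μg/ml final, ±purified EthA (up to 10 μg), 25 mM Tris-HCl pH 7.5; 10 min ice, 2 h 37°C; mycolic acid methyl esters by TLC (hexane:ethyl acetate 95:5) and autoradiography.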

[2] = test system: Mycobacterium tuberculosis variant bovis; assay: Inhibition of mycolic acid synthesis in Mycobacterium bovis BCG Pasteur 1173P2 sonicates assessed as inhibition of ketomycolates production by autoradiography; in short: as §1
[3] = test system: Mycobacterium tuberculosis variant bovis; assay: Inhibition of mycolic acid synthesis in Mycobacterium bovis BCG Pasteur 1173P2 sonicates assessed as inhibition of alphamycolates production using partially purified EthA as cofactor by autoradiography; in short: as §1
[4] = test system: Mycobacterium tuberculosis variant bovis; assay: Inhibition of mycolic acid synthesis in Mycobacterium bovis BCG Pasteur 1173P2 sonicates assessed as inhibition of ketomycolates production using partially purified EthA as cofactor by autoradiography; in short: as §1

Compound: CC(C)CCOc1ccc(NC(=S)Nc2ccc(OCCC(C)C)cc2)cc1 [TIOCARLIDE]
- Activity [1]: Active
- Activity [2]: Active
- Activity [3]: inactive
- Activity [4]: inactive
